Assay results reported in ChEMBL document CHEMBL3286263, “Bazedoxifene-scaffold-based mimetics of solomonsterols A and B as novel pregnane X receptor antagonists” (J Med Chem, 2014).
pIC50: −log10 of the molar value. Calls of active or inactive are those of the source. The rule behind the calls is not given here.

Columns and labels:
HepG2 [1] = experiment: Cytotoxicity against human HepG2 cells transfected with pSG5-PXR/pSG5-RXR/pCMV-beta-galactosidase/p(CYP3A4)-TK-Luc at 50 uM; assay type: ADME, cell-based; details: hepg2, 50 µM
How it was run: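 Transfected HepG2 cells given rifaximin 10 µM plus compound at 50 µM for 18 h; cytotoxicity judged by morphological analysis.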

[2] = target: T1, Nuclear receptor subfamily 1 group I member 2 (Homo sapiens, UniProt O75469); experiment: Antagonist activity at human PXR transfected in human HepG2 cells co-transfected with pSG5-RXR/pCMV-beta-galactosidase/p(CYP3A4)-TK-Luc assessed as inhibition of rifaximin-induced transactivation at 50 uM after 18 hrs by luciferase reporter gene assay; assay type: cell-based; details: hepg2, 18 h
T1 sequence (O75469 whole entry): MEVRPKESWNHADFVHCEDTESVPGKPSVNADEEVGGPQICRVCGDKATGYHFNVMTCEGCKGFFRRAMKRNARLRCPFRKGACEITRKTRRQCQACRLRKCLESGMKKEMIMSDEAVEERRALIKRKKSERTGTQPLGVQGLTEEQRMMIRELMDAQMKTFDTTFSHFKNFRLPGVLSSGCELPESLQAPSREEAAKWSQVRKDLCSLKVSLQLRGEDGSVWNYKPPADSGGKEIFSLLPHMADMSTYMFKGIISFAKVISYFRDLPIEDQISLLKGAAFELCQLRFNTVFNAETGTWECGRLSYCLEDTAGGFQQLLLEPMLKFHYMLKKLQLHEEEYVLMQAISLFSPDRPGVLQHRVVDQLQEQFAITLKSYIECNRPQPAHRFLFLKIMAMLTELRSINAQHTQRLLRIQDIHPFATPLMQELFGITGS
How it was run: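 HepG2 transiently transfected with hPXR, RXR, β-galactosidase and PXRE-luciferase vectors; 24 h later exposed 18 h to rifaximin 10 µM plus compound at 50 µM. Luciferase in lysate measured and divided by β-galactosidase activity to correct for transfection efficiency.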

[3] = target: T1, Nuclear receptor subfamily 1 group I member 2; experiment: Agonist activity at human PXR transfected in human HepG2 cells co-transfected with pSG5-RXR/pCMV-beta-galactosidase/p(CYP3A4)-TK-Luc at 10 uM after 18 hrs by luciferase reporter gene assay; assay type: cell-based; details: hepg2, 18 h
How it was run: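 HepG2 seeded 5x10^4 cells/well in MEM/10% FBS, transfected (Fugene HD) with pSG5hPXR, pSG5-RXR, pCMV-β-galactosidase and PXRE luciferase reporter. At 24 h post-transfection, treated 18 h with compounds at 10 µM; rifaximin and solomonsterol A (10 µM) as reference agonists. Lysate luciferase read, normalised to β-galactosidase activity.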

[4] = target: T1, Nuclear receptor subfamily 1 group I member 2; experiment: Antagonist activity at human PXR transfected in human HepG2 cells co-transfected with pSG5-RXR/pCMV-beta-galactosidase/p(CYP3A4)-TK-Luc assessed as inhibition of rifaximin-induced transactivation after 18 hrs by luciferase reporter gene assay; assay type: cell-based; details: for inhibition (INH): human, hepg2, 18 h
How it was run: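 PXR/RXR/β-gal/PXRE-luciferase-transfected HepG2 cells, 24 h post-transfection, co-treated 18 h with 10 µM rifaximin and compound at 10, 25 and 50 µM. β-galactosidase-normalised luciferase signal used to fit concentration-response curves for IC50.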

HepG2 [5] = experiment: Downregulation of PXR mRNA expression in rifaximin-treated human HepG2 cells at 50 uM after 18 hrs by real time-PCR analysis; assay type: functional, cell-based
How it was run: (§1)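 HepG2 seeded 5x10^5 cells/well, grown to about 70% confluence, serum-starved 24 h, then treated 18 h with rifaximin 10 µM alone or with compound at 50 µM. PXR and CYP3A4 mRNA by real-time PCR in triplicate (40 cycles), normalised to GAPDH, 2^-ΔΔCt relative to untreated cells; mean of two experiments.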

[6] = target: T1, Nuclear receptor subfamily 1 group I member 2; experiment: Antagonist activity at PXR in human HepG2 cells assessed as inhibition of rifaximin-induced CYP3A4 mRNA expression at 50 uM after 18 hrs by real time-PCR analysis; assay type: cell-based; details: hepg2, 18 h; how it was run: as §1
[7] = target: T1, Nuclear receptor subfamily 1 group I member 2; experiment: Antagonist activity at PXR (unknown origin) transfected in human HepG2 cells assessed as inhibition of rifampicin-induced reporter gene transcription; assay type: cell-based
[8] = target: T1, Nuclear receptor subfamily 1 group I member 2; experiment: Antagonist activity at human PXR transfected in African green monkey CV1 cells assessed as inhibition of SR12813-induced transactivation after 24 hrs by luciferase reporter gene assay; assay type: cell-based, CV-1

Row | Compound | inhibition (INH) [2] | Activity [3] | further results
1 | Cc1c(-c2ccc(O)c(O)c2)n(Cc2ccccc2)c2ccc(O)cc12 | Active |  | Activity (HepG2 [1]): Toxic
2 | Cc1c(-c2ccc(O)c(O)c2)[nH]c2ccc(OCCO)cc12 | Active | Not Active | 
3 | Cc1c(-c2ccc(OS(=O)(=O)[O-])c(OS(=O)(=O)[O-])c2)[nH]c2ccc(OS(=O)(=O)[O-])cc12.[Na+].[Na+].[Na+] | Not Active | Not Active | 
4 | Cc1c(-c2ccc(OS(=O)(=O)[O-])cc2)[nH]c2ccc(OCCOS(=O)(=O)[O-])cc12.[Na+].[Na+] | Not Active | Not Active | 
5 | Cc1c(-c2ccc(O)c(O)c2)[nH]c2ccc(O)cc12 | Active | Not Active | pIC50 [4]: 4.96; inhibition (INH) [4]: Dose-dependent effect; Activity (HepG2 [5]): Active; inhibition (INH) [6]: Active
6 | CCCn1c(-c2ccc(O)c(O)c2)c(C)c2cc(O)ccc21 | Active |  | Activity (HepG2 [1]): Toxic
7 | Cc1c(-c2ccc(OS(=O)(=O)[O-])c(OS(=O)(=O)[O-])c2)[nH]c2ccc(OCCCOS(=O)(=O)[O-])cc12.[Na+].[Na+].[Na+] | Not Active | Not Active | 
8 | Cc1c(-c2ccc(O)cc2)[nH]c2ccc(OCCCO)cc12 | Active | Not Active | 
9 | Cc1ccc(SC(=O)c2c(C)noc2-c2cc(C)on2)cc1 |  |  | pIC50 [7]: 6.07
10 | Cc1c(-c2ccc(OS(=O)(=O)[O-])cc2)[nH]c2ccc(OCCCOS(=O)(=O)[O-])cc12.[Na+].[Na+] | Not Active | Not Active | 
11 | C[C@H](CCCOS(=O)(=O)[O-])[C@H]1CC[C@H]2[C@@H]3CC[C@H]4C[C@H](OS(=O)(=O)[O-])[C@@H](OS(=O)(=O)[O-])C[C@]4(C)[C@H]3CC[C@]12C.[Na+].[Na+].[Na+] [SOLOMONSTEROL A] |  | Active | 
12 | COc1ccc2c(c1)c(C)c(-c1ccc(OC)c(OC)c1)n2C | Active |  | Activity (HepG2 [1]): Toxic
13 | Cc1c(-c2ccc(OS(=O)(=O)[O-])cc2)[nH]c2ccc(OS(=O)(=O)[O-])cc12.[Na+].[Na+] | Not Active | Not Active | 
14 | Cc1c(-c2ccc(O)c(O)c2)n(C)c2ccc(O)cc12 | Active |  | Activity (HepG2 [1]): Toxic
15 | Cc1c(-c2ccc(O)cc2)[nH]c2ccc(OCCO)cc12 | Active | Not Active | 
16 | Cc1c(-c2ccc(O)cc2)[nH]c2ccc(O)cc12 | Active | Not Active | 
17 | Cc1c(-c2ccc(O)c(O)c2)[nH]c2ccc(OCCCO)cc12 | Active | Not Active | pIC50 [4]: 4.85; inhibition (INH) [4]: Dose-dependent effect; Activity (HepG2 [5]): Active; inhibition (INH) [6]: Active
18 | CO[C@H]1/C=C/O[C@@]2(C)Oc3c(C)c(O)c4c(O)c(c5c(nc6cc(C)ccn65)c4c3C2=O)NC(=O)/C(C)=C\C=C\[C@H](C)[C@H](O)[C@@H](C)[C@@H](O)[C@@H](C)[C@H](OC(C)=O)[C@@H]1C [RIFAXIMIN] |  | Active | 
19 | O=c1oc2cc(O)ccc2c2oc3cc(O)ccc3c12 [COUMESTROL] |  |  | pIC50 [8]: 4.92
20 | COc1ccc2[nH]c(-c3ccc(OC)c(OC)c3)c(C)c2c1 | Active |  | Activity (HepG2 [1]): Non-toxic
